2 compounds from ChEMBL document CHEMBL2384977, “Synthesis and biological evaluation of novel styryl benzimidazole derivatives as probes for imaging of neurofibrillary tangles in Alzheimer's disease” (Bioorg Med Chem, 2013) can be followed below.

The source made the active and inactive calls. The rule behind the calls is not given here.

The species entered for one series is Homo sapiens. As to the kind of experiment: Selectivity ratio of Kd(app) for amyloid beta (1 to 42) (unknown origin) aggregates to Kd(app) for recombinant human tau (441 amino acid residues) aggregates. An outline of the steps: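 Human 441-aa tau, expressed in E. coli, was aggregated at 1 mg/mL (MES pH 6.8, 0.1 mg/mL heparin, 37 °C, 3 days, shaking). Aβ1–42 was aggregated at 0.25 mg/mL (PBS pH 7.4, 37 °C, 42 h). Aggregates were incubated 30 min at room temperature with ligand, and fluorescence read at ex 440 nm, em 510 nm (tau) or 480 nm (Aβ). Apparent Kd came from saturation curves over six independent experiments, and the ratio is Kd(Aβ)/Kd(tau).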

In series [1] the target is T1, Amyloid-beta precursor protein (Homo sapiens, UniProt P05067). As to the kind of experiment: Binding affinity to amyloid beta (1 to 42) (unknown origin) aggregates assessed as apparent dissociation constant after 30 mins by fluorescence spectroscopic analysis. The following applies: read-out: Kd(app). An outline of the steps: (§1)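 Tau: human 441-aa tau expressed in E. coli, aggregated at 1 mg/mL in MES buffer pH 6.8 with 0.1 mg/mL heparin, 37 °C for 3 days with shaking. Abeta1-42 aggregated at 0.25 mg/mL in PBS pH 7.4, 37 °C for 42 h with shaking. Aggregates at final 10 µg/mL were incubated with ligand (final 0.02–10 µM) for 30 min at room temperature. Apparent Kd was taken from fluorescence saturation curves at ex 440 nm, em 510 nm (tau) or em 480 nm (Abeta). Mean ± SEM of six independent experiments.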

Series [2] concerns the target T2, Microtubule-associated protein tau (Homo sapiens, UniProt P10636). Nature of the series: Binding affinity to recombinant human tau (441 amino acid residues) aggregates expressed in Escherichia coli assessed as apparent dissociation constant after 30 mins by fluorescence spectroscopic analysis. Conditions: read-out: Kd(app). In short, it runs like this:
as §1

In series [3] the target is T2, Microtubule-associated protein tau. As to the kind of experiment: Binding affinity to hyperphosphorylated tau protein in entorhinal cortex of alzheimer disease patient brain at 300 uM after 30 mins by fluorescence microscopic analysis. In kind it is tissue-based. An outline of the steps:
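Deparaffinized entorhinal cortex section from the same AD patient, incubated 30 min with ligand in 50% ethanol, then washed 30 s in ethanol. Imaged by fluorescence microscopy (excitation 450–490 nm, emission 510–560 nm). Spots were matched to Thioflavin S staining of the same patient's section.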

The target in series [4] is T1, Amyloid-beta precursor protein. Nature of the series: Binding affinity to amyloid beta (1 to 42) in alzheimer disease patient brain by immunohistochemical staining analysis. Conditions: tested as the 125I-labelled form. In short, it runs like this: (§2)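 Autoradiography on 6-µm deparaffinized paraffin serial sections from an autopsy-confirmed AD case; control brain section also run. [125I]SBIM-3 (92.5 kBq/100 µL) for 1 h at room temperature, 50% EtOH for 2 h, water wash 30 s, then imaging plate exposure overnight. Labelling was compared with adjacent sections immunostained for phospho-tau (AT8) or Aβ1–42 (BC05).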

In series [5] the target is T2, Microtubule-associated protein tau. Nature of the series: Binding affinity to hyperphosphorylated tau protein in alzheimer disease patient brain by immunohistochemical staining analysis. Conditions: tested as the 125I-labelled form. An outline of the steps:
as §2

Another series concerns Brain. As to the kind of experiment: Ratio of drug level in ddY mouse brain at 7.1 to 21.5 kBq, iv measured at 2 mins to drug level in ddY mouse brain at 7.1 to 21.5 kBq, iv measured at 60 mins. In kind it is ADME, organism-based. Conditions: in vivo.

T2 sequence (P10636 whole entry): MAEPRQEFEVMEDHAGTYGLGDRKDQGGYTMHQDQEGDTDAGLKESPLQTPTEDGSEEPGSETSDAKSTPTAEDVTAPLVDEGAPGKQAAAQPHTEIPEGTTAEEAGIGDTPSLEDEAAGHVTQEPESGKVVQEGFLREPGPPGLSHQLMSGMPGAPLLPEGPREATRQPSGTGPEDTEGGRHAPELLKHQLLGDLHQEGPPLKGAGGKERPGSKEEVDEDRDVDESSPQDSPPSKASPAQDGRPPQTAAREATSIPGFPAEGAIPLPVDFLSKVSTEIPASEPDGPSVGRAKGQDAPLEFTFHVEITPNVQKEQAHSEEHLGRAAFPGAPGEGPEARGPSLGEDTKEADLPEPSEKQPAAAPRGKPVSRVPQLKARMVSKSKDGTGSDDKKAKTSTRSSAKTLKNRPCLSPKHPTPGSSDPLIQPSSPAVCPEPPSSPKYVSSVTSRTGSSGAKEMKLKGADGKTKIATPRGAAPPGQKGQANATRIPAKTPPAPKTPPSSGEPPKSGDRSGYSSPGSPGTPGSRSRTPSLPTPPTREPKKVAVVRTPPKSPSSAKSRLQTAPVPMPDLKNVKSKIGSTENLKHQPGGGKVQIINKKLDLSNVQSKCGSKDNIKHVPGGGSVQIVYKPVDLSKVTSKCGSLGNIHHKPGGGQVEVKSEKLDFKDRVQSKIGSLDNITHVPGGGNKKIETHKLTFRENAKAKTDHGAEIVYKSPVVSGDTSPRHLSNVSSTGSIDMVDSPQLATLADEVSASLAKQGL
T1 sequence (P05067 whole entry): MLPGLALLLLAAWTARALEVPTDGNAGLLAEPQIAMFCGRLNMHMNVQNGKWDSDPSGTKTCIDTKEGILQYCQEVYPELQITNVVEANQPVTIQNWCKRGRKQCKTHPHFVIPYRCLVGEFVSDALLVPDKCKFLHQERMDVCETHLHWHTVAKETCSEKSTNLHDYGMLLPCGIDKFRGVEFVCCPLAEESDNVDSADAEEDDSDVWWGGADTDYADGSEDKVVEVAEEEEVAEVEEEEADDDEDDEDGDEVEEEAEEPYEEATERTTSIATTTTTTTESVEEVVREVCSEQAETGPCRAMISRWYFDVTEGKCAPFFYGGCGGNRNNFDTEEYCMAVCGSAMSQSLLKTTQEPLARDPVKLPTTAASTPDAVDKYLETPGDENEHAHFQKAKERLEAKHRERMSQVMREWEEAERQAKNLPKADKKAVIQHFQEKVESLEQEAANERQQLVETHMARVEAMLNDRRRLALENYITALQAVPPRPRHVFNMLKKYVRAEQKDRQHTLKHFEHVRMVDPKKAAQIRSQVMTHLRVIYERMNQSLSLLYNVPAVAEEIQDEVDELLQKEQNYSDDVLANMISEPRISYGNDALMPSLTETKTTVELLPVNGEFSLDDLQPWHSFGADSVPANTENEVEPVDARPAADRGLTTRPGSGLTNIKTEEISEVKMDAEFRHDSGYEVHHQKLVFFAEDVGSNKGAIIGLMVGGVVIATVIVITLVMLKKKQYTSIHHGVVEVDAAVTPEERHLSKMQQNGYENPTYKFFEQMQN

For `CN(C)c1ccc(/C=C/c2nc3ccc(I)cc3[nH]2)cc1`, the Selectivity ratio in the series filed under Homo sapiens stood at 2.73. Further, the Kd in series [1] turned out to be 0.82 µM; in series [2], 0.3 µM. Moreover, the result in series [3], in series [4] and in series [5] was Active.

As to `O=C1/C(=C/c2ccc(-c3cccc([125I])c3)o2)NC(=S)N1CCc1c[nH]cn1`, in the series with Brain, the Ratio worked out at 6.16.
